Screening results: PubChem, Broad Institute
This is a sample that favours compounds with a hit; in the whole collection about 5.8% have one here.
Pf Dd2 inh – inhibitors of Plasmodium falciparum Dd2 growth | P. falciparum Dd2 growth, SYBR Green, 72 h; stronger effect = lower value | activity change, % at 10 µM | 94,000 tested, 2.3% active; in the data active = activity change below about -80%
GASC1 inh – KDM4C (human) demethylase inhibition; Q9H3R0; GST-KDM4C 2-372, H3K9me3 peptide, LANCE TR-FRET; inhibition, % at 12.5 µM; 96,000 tested, 0.15% active; AID 720574;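 active = mean replicate inhibition above about 25%, with at least 55% of replicates also reaching it, limit read from the data, passing the limit was not always enough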
Target sequence (Q9H3R0 2-372 limits assumed): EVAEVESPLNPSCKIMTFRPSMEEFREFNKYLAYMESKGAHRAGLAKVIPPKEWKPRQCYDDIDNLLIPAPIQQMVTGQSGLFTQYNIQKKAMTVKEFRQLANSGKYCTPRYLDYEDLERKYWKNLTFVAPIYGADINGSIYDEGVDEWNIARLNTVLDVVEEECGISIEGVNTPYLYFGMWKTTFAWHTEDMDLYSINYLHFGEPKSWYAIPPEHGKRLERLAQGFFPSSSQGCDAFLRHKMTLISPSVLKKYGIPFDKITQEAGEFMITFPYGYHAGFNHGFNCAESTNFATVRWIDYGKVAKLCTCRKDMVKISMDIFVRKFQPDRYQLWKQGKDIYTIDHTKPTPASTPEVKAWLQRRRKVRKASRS
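System: N-terminal GST-fused human GASC-1 (KDM4C) fragment, residues 2-372; amount: enzyme final amount 10 nM; incubation: reaction 30 min RT, detection step 1 h RT; medium: HEPES buffer, pH 7.5, plus ascorbate; technique: LANCE TR-FRET, Eu antibody, ULight-streptavidin, EDTA, ex 340 nm, em 618/671 nm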
T cruzi growth – blocks T. cruzi growth in NIH3T3 culture | T. cruzi beta-gal in NIH3T3, GalScreen luminescence, 90 h | inhibition, % at 8.34 µM | 77,000 tested, 5.9% active | AID 624255;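 active = mean inhibition above about 93%, with at least 55% of replicates each passing it, limit read from the data, passing the limit was not always enough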
IDH1 R132H inh – IDH1 R132H (human) inhibition. IDH1 R132H reductase, diaphorase/resazurin fluorescence, 60 min. O75874. inhibition, % at 10 µM. 70,000 tested, 0.18% active. AID 624101; in the data active = inhibition above about 34%;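 also: 0% = DMSO and 100% = no enzyme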
An asterisk follows results filed as active; x = not tested or not shown.

SMILES | Pf Dd2 inh | GASC1 inh | T cruzi growth | IDH1 R132H inh
CCCN(C)C[C@H]1OCCCC[C@H](C)Oc2ccc(NS(=O)(=O)c3ccc(OC)cc3)cc2C(=O)N([C@H](C)CO)C[C@H]1C | -86.3* | 1.3 | 81.6 | 0.3
C[C@@H]1CCCCO[C@H](CN(C)S(=O)(=O)c2ccc(Cl)cc2)[C@H](C)CN([C@@H](C)CO)C(=O)c2cc(NC(=O)c3ccccc3)ccc2O1 | -73.6 | 0.0 | 100.8 | 2.3
C[C@@H]1CN([C@@H](C)CO)C(=O)c2c(c3ccccc3n2C)-c2ccccc2CO[C@H]1CN(C)C(=O)Nc1ccccc1C(F)(F)F | -90.3* | 1.4 | x | x
C[C@@H]1CN([C@@H](C)CO)C(=O)c2c(c3ccccc3n2C)-c2ccccc2CO[C@@H]1CN(C)Cc1ccc(Oc2ccccc2)cc1 | -87.3* | -2.9 | x | x
CC(C)NC(=O)Nc1cccc2c1O[C@@H](CN(C)CC1CCCCC1)[C@H](C)CN([C@@H](C)CO)C2=O | -80.7* | -2.1 | x | 0.7
C[C@@H]1CN([C@@H](C)CO)C(=O)c2cccc(NC(=O)CCCCCC(=O)Nc3ccccc3N)c2O[C@@H]1CN(C)C(=O)Nc1cccc2ccccc12 | -88.1* | -0.5 | x | x
O=C(CN1CCOCC1)NCC[C@H]1CC[C@H](NC(=O)c2ccc3c(c2)OCO3)[C@H](CO)O1 | -9.3 | 49.7* | -0.1 | 61.4*
C[C@@H]1CN([C@@H](C)CO)C(=O)c2cccc(NC(=O)CCCCCC(=O)Nc3ccccc3N)c2O[C@H]1CN(C)Cc1ccc(-c2ccccc2)cc1 | -90.7* | -4.7 | x | 0.3
C[C@@H]1CCCCO[C@H](CN(C)C(=O)c2ccccc2)[C@@H](C)CN([C@@H](C)CO)C(=O)c2cc(NC(=O)Nc3ccc4c(c3)OCO4)ccc2O1 | -81.3* | 0.2 | 35.7 | 0.6
C[C@H](CO)N1C[C@H](C)[C@@H](CN(C)C(=O)Nc2cccc3ccccc23)OCCCC[C@H](C)Oc2ccc(NC(=O)c3ccccc3)cc2C1=O | -5.9 | -2.2 | 68.9 | x
CC(C)C#Cc1ccc2c(c1)O[C@@H](CN(C)Cc1ccncc1)[C@H](C)CN([C@@H](C)CO)S2(=O)=O | -73.7 | -0.8 | 121.2* | 3.1
C[C@@H]1CCCCO[C@@H](CN(C)C(=O)C2CCCCC2)[C@H](C)CN([C@@H](C)CO)C(=O)c2cc(NS(=O)(=O)c3cccs3)ccc2O1 | -8.6 | -0.7 | 17.3 | 1.6
CO[C@H]1CN(C)C(=O)c2cc(NC(=O)CC(F)(F)F)ccc2OC[C@@H](C)N(C(=O)C2CCCCC2)C[C@@H]1C | -1.8 | 0.3 | x | x
COCC(=O)N1CC2(C1)CN(Cc1ccccc1F)[C@H](CO)c1[nH]c3cc(OC)ccc3c12 | -88.4* | -1.0 | x | x
Cc1ccccc1S(=O)(=O)N(C)C[C@@H]1OCc2cnnn2CCCC(=O)N([C@H](C)CO)C[C@H]1C | 13.5 | -0.6 | 10.8 | 2.2
C[C@@H]1CN([C@@H](C)CO)C(=O)CCCn2cc(nn2)CO[C@@H]1CN(C)S(=O)(=O)c1ccc(C#N)cc1 | 1.2 | -1.5 | -41.1 | x
C[C@@H]1CN([C@H](C)CO)C(=O)c2cc(C#Cc3ccccc3)cnc2O[C@@H]1CN(C)C(=O)c1ccccc1F | -59.0 | 0.2 | -96.8 | x
C[C@H](CO)N1C[C@H](C)[C@@H](CN(C)S(=O)(=O)c2cn(C)cn2)Oc2ccc(NC(=O)Nc3ccc4c(c3)OCO4)cc2CC1=O | 9.9 | -0.6 | 26.1 | -0.1
C[C@@H]1CN([C@H](C)CO)C(=O)c2cccc(NC(=O)CCCCCC(=O)Nc3ccccc3N)c2O[C@@H]1CN(C)S(=O)(=O)c1ccccc1 | -89.0* | 0.1 | x | 0.2
Cc1noc(C)c1NC(=O)N(C)C[C@H]1Oc2c(NC(=O)C3CCOCC3)cccc2C(=O)N([C@H](C)CO)C[C@@H]1C | 9.1 | 1.1 | -85.4 | 1.3
Cc1ccc(S(=O)(=O)Nc2ccc3c(c2)C(=O)N([C@@H](C)CO)C[C@H](C)[C@@H](CN(C)S(=O)(=O)c2ccc(Cl)cc2)OCCCC[C@H](C)O3)cc1 | -86.1* | -1.3 | 82.7 | 3.4
CCS(=O)(=O)N1CCCCN2[C@H](CO)[C@H](c3ccc(C#Cc4ccccn4)cc3)[C@@H]2C1 | 17.4 | -0.6 | 63.6 | x
N#C[C@H]1[C@H](c2ccccc2)[C@H](CO)N1C(=O)C1CCCC1 | 19.6 | -0.3 | 53.8 | x
C[C@@H]1CN([C@H](C)CO)C(=O)c2cc(NC(=O)Nc3cccc4ccccc34)ccc2O[C@@H](C)CCCCO[C@H]1CN(C)Cc1ccc2c(c1)OCO2 | -87.3* | -1.3 | 76.1 | -0.8
C[C@H]1CCCCO[C@H](CN(C)S(=O)(=O)c2cccs2)[C@@H](C)CN([C@@H](C)CO)C(=O)c2cc(NC(=O)C3CCCCC3)ccc2O1 | -78.1 | -0.4 | 42.6 | x
CN(C)C(=O)c1ccc(-c2ccc3c(c2)[C@H]2[C@H](CCN2S(=O)(=O)c2ccccc2)[C@H](CO)N3)cc1 | -34.0 | 0.2 | 29.0 | x
